A selection: hits, their analogues and other compounds. The true share with any hit is near 9.6%.
TNAP inh noacc = blocks human TNAP activity with no phosphate acceptor present | P05186 | purified TNAP, CDP-star luminescence, 30 min | inhibition, % at 20 µM | 200,000 compounds, 0.26% hits | AID 1012;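 active = tissue-nonspecific alkaline phosphatase inhibition above about 50% at 20 µM in the single-dose screen, limit read from the data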;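 note: 0% = DMSO negative control and 100% = EDTA positive control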
Target sequence (P05186 whole entry, looked up): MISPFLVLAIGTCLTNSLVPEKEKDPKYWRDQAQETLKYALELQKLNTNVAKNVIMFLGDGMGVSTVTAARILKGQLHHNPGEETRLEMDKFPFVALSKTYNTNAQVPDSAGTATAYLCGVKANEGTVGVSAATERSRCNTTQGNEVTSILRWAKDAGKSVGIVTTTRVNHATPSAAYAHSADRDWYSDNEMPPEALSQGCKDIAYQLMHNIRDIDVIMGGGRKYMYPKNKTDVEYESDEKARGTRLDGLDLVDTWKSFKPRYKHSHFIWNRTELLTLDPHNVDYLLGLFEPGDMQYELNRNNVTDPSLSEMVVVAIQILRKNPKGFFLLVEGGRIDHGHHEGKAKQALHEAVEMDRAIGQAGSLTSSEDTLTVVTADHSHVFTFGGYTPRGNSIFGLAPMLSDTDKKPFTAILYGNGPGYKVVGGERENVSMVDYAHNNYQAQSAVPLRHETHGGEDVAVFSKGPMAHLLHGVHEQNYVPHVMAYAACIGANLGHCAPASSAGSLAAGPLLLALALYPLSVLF
L major viab = Leishmania major promastigote growth inhibition. Leishmania major promastigotes, resazurin fluorescence viability. inhibition, % at 10 µM. 200,000 compounds, 9% hits; in the data active = inhibition above about 50%;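 note: promastigotes grown with compound for 44 hours at 28 °C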
HCT116 PTEN-null = PTEN-deleted cell growth suppression; HCT116 PTEN-null viability, CellTiter-Glo, 60 h; hits give low values; viability, % at 10 µM; 140,000 compounds, 1.2% hits; AID 827;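 active = viability at or below a set limit, 4 SD under the median of all tested compounds, cut at about 3.7% in these data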;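 note: PTEN knockout HCT116 line with beta catenin targeted HCT116 as companion control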
TNAP act hi DEA = TNAP (human) activation, high acceptor; AID 1136; 200,000 tested, under 10 active; activation factor at 20 µM; P05186; purified TNAP, CDP-star luminescence, 1 M DEA, 30 min; hits give high values; 0 = EDTA background, 1 = DMSO-only activity;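 active = activation factor at least 2 at 20 µM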
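Assay system: human TNAP; Input: enzyme diluted 1/800 final; Reagent: CDP-star luminogenic substrate at 100 µM final; Timing: 30 min, room temperature; Signal: luminescence; Evaluation: TNAP activation factor scaled between EDTA and DMSO control wells.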
TNAP inh hi DEA = blocks human TNAP under high phosphate acceptor concentration; P05186; purified TNAP, CDP-star luminescence, 1 M DEA; 200,000 compounds, 0.03% hits; inhibition, % at 20 µM;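 active = over 50% inhibition of tissue-nonspecific alkaline phosphatase at 20 µM in the single-dose screen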;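 note: plate controls were DMSO wells for no effect and EDTA-quenched wells as full inhibition for full effect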
HCT116 bCat-KO = beta-catenin-lacking colon tumor cell growth suppression; HCT116 beta-catenin knockout viability, CellTiter-Glo, 60 h; hits give low values; viability, % at 10 µM; 140,000 compounds, 1.5% hits;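 active = viability at or under a set limit, the compound median less 4 SD, cut at about 6% in these data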;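 note: 0% = Hyamine 1622 control at 20 µM and 100% = untreated cell control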
* marks the source's active call; other numbers are inactive results; x = no result given.

SMILES | TNAP inh noacc | L major viab | HCT116 PTEN-null | TNAP act hi DEA | TNAP inh hi DEA | HCT116 bCat-KO
Cc1ccccc1NC(=O)CSc1nnc(-c2ccco2)c(-c2ccco2)n1 | -5 | 93* | 100 | 1 | 4 | 92
CCOC(=O)C(C)(C)N(Cc1cccc(C)c1)S(=O)(=O)c1cccc([N+](=O)[O-])c1 | -15 | 40 | 65 | 1 | 2 | 61
COCCN1Cc2cccc(C(=O)Nc3c(C)cc(C)cc3C)c2C1=O | -8 | 72* | 85 | 1 | -2 | 92
CCOC(=O)CN(C(=O)COc1ccc2c(C)cc(=O)oc2c1)c1ccc(OCC)cc1 | -4 | 6 | x | 1 | -2 | x
O=[N+]([O-])c1cc([N+](=O)[O-])c2c(=Nc3ccccc3)n(-c3ccccc3)n(O)c2c1 | 15 | 100* | x | 0.8 | 16 | x
Cc1ccc(-c2nn(CC(=O)NCCN3CCOCC3)c(=O)c3ccccc23)cc1 | -13 | -1 | 95 | 1.1 | -6 | 87
Cn1c(CCN2CCOCC2)nc2cc(NC(=O)COc3ccc(Cl)cc3)ccc21 | -23 | 20 | 63 | 1.1 | -8 | 74
COc1ccccc1COCC(O)CN(Cc1ccco1)Cc1ccccc1O (stereo not given) | -15 | 82* | 67 | 1 | 3 | 79
CC(=O)OCC(=O)Nc1ccc([N+](=O)[O-])cc1Cl | -9 | -2 | x | 1 | -5 | x
COc1ccc(N2CCN(c3ncnc4c3[nH]c3ccccc34)CC2)cc1 | -12 | 14 | 79 | 1 | -4 | 79
OC(COc1ccc2ccccc2c1Br)Cn1ccnc1 (stereo not given) | 3 | 98* | 103 | 1 | -2 | 110
CCOC(=O)N1CCN(CC(=O)Nc2ccc(Oc3ccccc3)cc2)CC1 | -11 | 97* | 93 | 1 | -4 | 92
CC(C)NC(=O)C1CCN(C2CCN(C(=O)c3cc4c(s3)CCCCC4)CC2)CC1 | -16 | 89* | x | 1.1 | -5 | x
O=c1c(C(c2ccccc2)c2c(O)nc3n(c2=O)CCS3)c(O)nc2n1CCS2 | 2 | 6 | 95 | 1 | 2 | 90
C=CCn1c(SC(C)C#N)nc2sc(CC)cc2c1=O (stereo not given) | -12 | 2 | x | 1 | -3 | x
CCOC(=O)c1c(CSc2ccc(C)cc2)n(C)c2cc(Br)c(O)c(CN(C)C)c12 | -6 | 71* | x | 1.1 | -8 | x
O=C(c1ccc(Cl)cc1)N1CCC(c2nc(-c3cccs3)no2)CC1 | 9 | 87* | 65 | 1 | -5 | 69
Cc1ccc(C(NC(=O)N2CCOCC2)=C(Cl)Cl)cc1F | -7 | 20 | 1.4* | 1 | -1 | 3.4*
CN1CCN(CC/C=C2/c3ccccc3Sc3ccc(S(=O)(=O)N(C)C)cc32)CC1 | -10 | x | x | 1.1 | -8 | x
CC(C)Oc1cccc(C(=O)C2CCCN(Cc3cnn(C(C)C)c3)C2)c1 (stereo not given) | 1 | 85* | x | 1 | -3 | x
Cn1c(-c2ccc(F)cc2)cnc1NCc1ccc(F)cc1 | -9 | 88* | 82 | 1 | 0 | 75
Cc1ccc(S(=O)(=O)c2c(N)n(CCCO)c3nc4ccccc4nc23)cc1 | -5 | 73* | 81 | 1 | -5 | 87
Cc1oc2ccc(O)cc2c1C(=O)c1ccc([N+](=O)[O-])cc1 | -4 | 8 | 91 | 1 | -2 | 92
Cc1sc2nc(CN3CCOCC3)nc(NCCc3ccccc3)c2c1C | -18 | 27 | 88 | 1.1 | -5 | 79
CCC(C)NCCCCOc1ccc(Br)cc1 (stereo not given) | -6 | 94* | 64 | 1 | -1 | 60
CCC(C)NC(=O)COC(=O)Cc1sc(N)nc1-c1ccc(C)cc1 (stereo not given) | -8 | -3 | 97 | 1 | -3 | 85
COc1ccc(C2CC(=O)N3C(=C2C#N)SCC3(O)c2ccccc2)cc1 (stereo not given) | -6 | 49 | 42 | 1 | -3 | 24
O=C(CCl)NC1CCCc2ccccc21 (stereo not given) | -10 | 7 | x | 1.1 | -8 | x
O=C(CN(c1ccc(F)cc1)S(=O)(=O)c1ccc2c(c1)OCCO2)NCc1cccnc1 | -14 | 29 | 101 | 1.1 | -6 | 100
O=C1OC(N2CCN(C/C=C/c3ccccc3)CC2)c2ccccc21 (stereo not given) | 4 | 56* | 110 | 1 | -4 | 98

High-throughput results: PubChem, several laboratories
